Results pooled from the literature.
Lines come from different studies, so protocols differ.
INSR: Insulin receptor (INSR, Homo sapiens, UniProt P06213)
KCNA1: Potassium voltage-gated channel subfamily A member 1 (KCNA1, Homo sapiens, UniProt Q09470)
CLK2: Dual specificity protein kinase CLK2 (CLK2, Homo sapiens, UniProt P49760)

CC[C@H](C)[C@H](NC(=O)[C@H](CCC(N)=O)NC(=O)[C@H](CCCNC(=N)N)NC(=O)[C@H](CO)NC(=O)[C@H](Cc1c[nH]cn1)NC(=O)[C@@H]1CCCN1C(=O)[C@H](C)NC(=O)[C@H](CO)NC(=O)[C@H](CC(C)C)NC(=O)CNC(=O)[C@@H]1CCCN1C(=O)[C@H](CCC(N)=O)NC(=O)[C@H](CCC(N)=O)NC(=O)[C@H](CCCNC(=N)N)NC(=O)[C@H](CO)NC(=O)CNC(=O)[C@H](CO)NC(=O)[C@H](CO)NC(=O)[C@H](CCC(=O)O)NC(=O)[C@@H]1CCCN1C(=O)[C@@H]1CCCN1C(=O)[C@@H]1CCCN1C(=O)[C@H](CO)NC(=O)[C@H](CC(C)C)NC(=O)[C@H](CO)NC(=O)[C@@H](NC(=O)CN)[C@@H](C)O)C(=O)N1CCC[C@H]1C(=O)N[C@@H](C)C(=O)N1CCC[C@H]1C(=O)N[C@@H](CCC(N)=O)C(=O)NCC(=O)N[C@@H](C)C(=O)N[C@H](C(=O)N[C@@H](CC(C)C)C(=O)N[C@H](C(=O)N[C@@H](CCC(N)=O)C(=O)N[C@@H](CCCNC(=N)N)C(=O)N[C@@H](CCC(=O)O)C(=O)N[C@@H](CCCCN)C(=O)N[C@@H](CC(=O)O)C(=O)N[C@@H](CC(C)C)C(=O)N1CCC[C@H]1C(=O)N[C@@H](CC(N)=O)C(=O)N[C@@H](Cc1ccc(O)cc1)C(=O)N[C@@H](CC(N)=O)C(=O)N[C@@H](Cc1c[nH]c2ccccc12)C(=O)N[C@@H](CC(N)=O)C(=O)N[C@@H](CO)C(=O)N[C@@H](Cc1ccccc1)C(=O)NCC(=O)N[C@@H](CC(C)C)C(=O)N[C@@H](CCCNC(=N)N)C(=O)N[C@@H](Cc1ccccc1)C(N)=O)C(C)C)C(C)C
Emax (KiSS-1 receptor (KISS1R, Homo sapiens, UniProt Q969F8, Y302A); inositol phosphate, agonist; HEK293): 94.9%

Cc1cc([C@@H](C)Nc2ccccc2C(=O)O)c2nc(N3CCC(F)(F)CC3)c(C#N)c(=O)n2c1
remaining binding (RAF proto-oncogene serine/threonine-protein kinase (RAF1, Homo sapiens, UniProt P04049); binding, competition with immobilised ligand; 10 µM): 90%

Cc1cc(NC(=O)c2cccc(NC(=O)/C=C/CN(C)C)c2)ccc1Nc1nccc(-c2cccnc2)n1
remaining binding (INSR; binding, competition with immobilised ligand; 1 µM): 81%

Cn1c(=O)c2[nH]cnc2n(C)c1=O
inhibition (KCNA1; ion current, inhibitor, patch clamp; 10 µM): 2.05%

C=CC(=O)N1CCC(COCC(=O)N2CCN(c3nc(-c4cnc(N)nc4C(F)F)nc(N4CCOC[C@@H]4C)n3)CC2)CC1
remaining binding (INSR; binding, competition with immobilised ligand; 1 µM): 94%

CCCN1C[C@H](CSC)C[C@@H]2c3cccc4[nH]cc(c34)C[C@H]21
inhibition (KCNA1; ion current, inhibitor, patch clamp; 30 µM): 34.8%

COc1cc(-c2cncc3c2CN(C)Cc2cc(N4CCNCC4)ccc2-3)cc(OC)c1OC
remaining activity (CLK2; enzyme activity, inhibitor; 1 µM): 104%

CNCCCC12CCC(c3ccccc31)c1ccccc12
inhibition (KCNA1; ion current, inhibitor, patch clamp; 3 µM): 2.68%

CNc1ncc2c(/C=C/C(=O)N3CCC(OC)CC3)nn(Cc3cccc(C(F)(F)F)c3)c2n1
remaining activity (CLK2; enzyme activity, inhibitor, radiometric; 1 µM): 93%
